Measurements reported in publication PMC7429274 (ACS infectious diseases, 2020).
Primed or numbered codes have the meaning given here. Ends that are not written are not given here. FITC′ = fluorescein isothiocyanate label

Legend:
[1] = test system: planktonic P. aeruginosa cells (PAO1, TdTomato); experiment: Probe binding to planktonic cells by flow cytometry; format: cell-based, Pseudomonas aeruginosa; details: 10, 5 or 1 μM, 30 min, room temperature, Fig. S2
How it was run: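 PAO1 with constitutive TdTomato plasmid was diluted 1:100 in LB without NaCl and grown 3 h at 37°C, 200 rpm, to mid-log. Cells were pelleted, resuspended in PBS at 10⁸ CFU/mL, labelled with FITC-peptide, washed, and fixed in 4% PFA for 20 min. 10,000 events per sample, gated on FSC/SSC and excluding low-TdTomato events. FITC MFI was normalised to autofluorescence. Two biological replicates, mean ± standard deviation.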

[2] = test system: flow cell-grown P. aeruginosa PAO1 biofilms; experiment: Peptide labeling of flow-grown biofilms by CLSM; format: cell-based, Pseudomonas aeruginosa; details: 24 h flow cell biofilms; for Biofilm labeling (CLSM): 2 μM peptide in PBS, 1 h, room temperature; for Labeling pattern / localization within biofilms (CLSM): 2 μM peptide, single slice at mid-height
[3] = test system: Human A549 type II alveolar epithelial cells; experiment: Epithelial cell infection model, CLSM colocalization with epithelial cells; format: cell-based; details: uninfected A549 cells, Fig. S8
How it was run: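 A549 cells seeded at 20,000/well in RPMI 1640 with 10% FBS and 100 U pen/strep for 3 days to ~70% confluency, then prelabelled with 1 μM cell tracker blue for 20 min at 37°C. Washed twice in warm PBS, stained with 2 μM FITC-labelled peptide for 1 h at 37°C, washed twice, fixed in 4% paraformaldehyde for 30 min. CLSM with 60x oil objective.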

[4] = test system: P. aeruginosa (strain PAO1); experiment: Bacterial growth inhibition; format: cell-based, Pseudomonas aeruginosa; details: Fig. S3
How it was run: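 PAO1 grown from overnight culture (diluted 1:100 in LB without NaCl) at 37°C, 5% CO₂, 200 rpm to mid-log (OD₆₀₀ 0.5), pelleted, resuspended in Mueller-Hinton broth to OD₆₀₀ 0.1 (~10⁷ CFU/mL). Serially diluted FITC-labelled peptide added in triplicate; gentamycin 10 μg/mL positive control, PBS mock. OD₆₀₀ read every 30 min for 16 h at 37°C, 5% CO₂. Background-corrected mean OD normalised to PBS wells, as percentage.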

[5] = test system: human primary neutrophils infected or not with PAO1-GFP+; experiment: Human primary neutrophil infection model, imaging flow cytometry; format: cell-based
[6] = test system: P. aeruginosa-infected wounds; experiment: Ex vivo CLSM of sectioned wound tissue; format: in vivo, female BALB/c athymic nude mice; details: harvested after 18 h imaging
How it was run: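 Two 6 mm full-thickness dorsal wounds per mouse, occlusive dressing, 48 h recovery. Wounds were then inoculated with 60 μL containing ~10⁷ cells of a 50:50 mix of lux-tagged and TdTomato PAO1, or mock-treated with PBS. Cy5-labelled peptide probe, 60 nmoles, was given by tail vein 24 h later. After the 18 h imaging point, mice were CO₂-euthanised. Wounds were DAPI-stained (1 μg/mL, 10 min), fixed in 4% PFA for 24 h, OCT cryosectioned and imaged by CLSM.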

[7] = test system: P. aeruginosa-infected wounds; experiment: In vivo optical imaging in mouse infected wound model; parameters: species or system female BALB/c athymic nude mice; details: 6 h post probe injection, p<0.0035, Fig. S7
How it was run: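 Wounded mice (6 mm dorsal biopsies, 48 h recovery) had wounds inoculated with ~10⁷ cells of a 50:50 lux-tagged/TdTomato PAO1 mix or PBS. Cy5-labelled peptide probe (60 nmoles, tail vein) or PBS was injected 24 h later; groups n=4, 3, 2. Isoflurane-anaesthetised mice were imaged at 3, 6 and 18 h. Bioluminescence integration was 2 s; fluorescence excitation was 640 nm. ROI wound Cy5 was normalised to surrounding non-wound tissue.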

[8] = test system: P. aeruginosa aggregates (PAO1-mCherry) on A549 cells; experiment: Epithelial cell infection model, CLSM colocalization with bacteria; format: cell-based, Pseudomonas aeruginosa; details: Cy5-labeled probes, Fig. S5

Substance | Labeling of planktonic P. aeruginosa cells (FITC MFI, flow cytometry) [1] | Biofilm labeling (CLSM) [2] | Targeting of epithelial cells in the absence of infection [3] | Labeling pattern / localization within biofilms (CLSM) [2] | also measured
^aFITC-TGRAKRRMQYNRR [UBI29-41-FITC, reference compound] | minimal targeting of P. aeruginosa cells | failed to label biofilms | – | – | –
(4Iph)(f)LPNSNHIKQGL-FITC^b [4Iphf-HN17-FITC] | to a lesser degree than LG21-FITC and LL37-FITC | biofilm labeling was observed | did not target epithelial cells in the absence of infection | penetrated into biofilms | –
^aFITC-KRNQRMARYRRGT ({FITC′}-KRNQRMARYRRGT) [UBIsc-FITC, reference compound] | minimal targeting of P. aeruginosa cells | failed to label biofilms | – | – | –
^aFITC-LLPIVGNLLKSLLGWKRKRFG [LG21-FITC] | greatest targeting of planktonic cells | biofilm labeling was observed | did not target epithelial cells in the absence of infection | localized to the periphery of biofilms | –
(4Iph)(f)LPNSNHIKQGL-Cy5^b [4Iphf-HN17-Cy5] | – | retained similar biofilm targeting properties | – | – | Bactericidal effects against P. aeruginosa [4]: no bactericidal effects; Percentage of neutrophils that were Cy5+ ([5]; each of the four populations): greater than 87%; Colocalization between Cy5 and GFP (similarity feature) ([5]; every cell, all infected neutrophils regardless of morphology): < 0.2; Percentage of neutrophils that were Cy5+ ([5]; infected neutrophils with irregular morphology): 99.8%; Percentage of neutrophils that were Cy5+ ([5]; uninfected cells with normal morphology): 87.8%; Cy5 fluorescence in sectioned wound tissue (CLSM) ([6]; infected wound): intense, multi-focal pockets; Cy5 fluorescence in sectioned wound tissue (CLSM) ([6]; uninfected wound): minimal Cy5 fluorescence; Cy5 signal enhancement in infected wounds vs PBS-treated wounds [7]: reached statistical significance compared to PBS-treated wounds; Targeting in the epithelial cell infection model (Cy5 probes) [8]: biofilm specificity in the epithelial cell infection model
^aFITC-LLGDFFRKSKEKIGKEFKRIVQRIKDFLRNLVPRTES [LL37-FITC, reference compound] | greatest targeting of planktonic cells | biofilm labeling was observed | – | localized to the periphery of biofilms | –
^aFITC-WPRRPWRR ({FITC′}-WPRRPWRR) [WR8-Pro-FITC] | minimal targeting of P. aeruginosa cells | complete lack of binding | – | – | –
^aFITC-WWRRWWR [WR8-FITC] | to a lesser degree than LG21-FITC and LL37-FITC | biofilm labeling was observed | moderate targeting of these cells | penetrated into biofilms | –
^aFITC-WWKKWWKK [WK8-FITC] | to a lesser degree than LG21-FITC and LL37-FITC | biofilm labeling was observed | moderate targeting of these cells | penetrated into biofilms | –
